Screening results (PubChem)
CHOP UPR activ = activators of apoptotic arm of unfolded protein response (CHOP); 330,000 compounds, 0.34% hits; activation, % at 10 µM; CHO-CHOP luciferase reporter, UPR activation, luminescence; percent of tunicamycin response over DMSO baseline;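 active = at 10 µM dose, activation of 40% or more, normalized to positive control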
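System: CHO-CHOP luciferase reporter cell line | Buffer or medium: F12 medium containing 10% fetal bovine serum | Doses: One dose, 10 µM in 0.5% DMSO | Times: 6 h compound exposure at 37 °C after overnight seeding | Signal: Luciferase luminescence | Read-out: % activation vs tunicamycin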
UPR XBP1 act = activators of adaptive arm of unfolded protein response (XBP1); CHO-XBP1 luciferase reporter, IRE1-XBP1 UPR activation, luminescence; percent of tunicamycin response, DMSO as zero; activation, % at 20 µM; 330,000 compounds, 0.33% hits;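 active = versus positive control, 20 µM dose yields 30% or more activation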
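Signal: luciferase luminescence; Assay system: CHO-XBP1 luciferase reporter cells; Amount: one thousand reporter cells per well; Dosing: 20 µM single concentration, DMSO 1%; Benchmarks: high control tunicamycin 10 µg/mL final, low control DMSO vehicle only; Schedule: 6 h compound exposure at 37 °C, 5% CO2; Evaluation: percent activation relative to tunicamycin reference.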
Jurkat NFkB inh = inhibitors of the PMA/ionomycin-induced NF-kB reporter in Jurkat cells | inhibition, % at 4 µM | AID 435003 | 330,000 compounds, 0.53% hits | PMA/ionomycin-induced NF-kB luciferase reporter, luminescence; in the data active = inhibition above about 50%
697 NFkB inh = inhibitors of the PMA/ionomycin-induced NF-kB reporter in 697 B cells. 697 B-cell NF-kB luciferase reporter, 16 h. inhibition, % at 4 µM. 330,000 compounds, 0.33% hits. AID 435022; in the data active = inhibition above about 35%
CHOP inhibitor = inhibitors of CHOP induction in ER stress response; AID 2732; 220,000 compounds, 3.8% hits; inhibition, % at 10 µM; CHO-K1 CHOP-promoter luciferase, tunicamycin-induced, 15-18 h;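 active = compounds that reduced the stress-induced luciferase reporter signal by more than about 70% of percent inhibition, limit read from the data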
697 NFkB conf = inhibitors of the PMA/ionomycin-induced NF-kB reporter in 697 B cells, retest | shares compounds with 697 NFkB inh | 697 B-cell NF-kB luciferase, 16 h | inhibition, % at 4 µM | 2,000 compounds, 35% hits | AID 449746; in the data active = inhibition mostly above about 28%, no sharp cut-off; inactive = mostly below about 22%
Of the large screens only hits and unclear results are named; the others gave an inactive call (follow-up assays come after a bar, where shown); ! = a repeat was not active. The full list was thinned out, with hits kept by preference.

Brc1ccc(-c2ncc(-c3ccccc3)cn2)cc1	none | 697 NFkB conf inactive
O=C(Nc1cnn(Cc2ccc(F)cc2)c1)c1cc(-c2ccco2)on1	697 NFkB inh 41 | 697 NFkB conf inactive
O=C(NCc1ccccc1)/C(=C\c1ccccc1)NC(=O)c1ccco1	none (no result: CHOP inhibitor)
CCOc1ccc(S(=O)(=O)Nc2nc3ccccc3nc2-n2ccc(=NC(=O)c3cccs3)cc2)cc1	none
COc1cccc(N2[C@@H](CC(=O)O)c3cc(C(F)(F)F)ccc3S2(=O)=O)c1	none (no result: CHOP inhibitor)
C/C=C(/C)C(=O)OC1CC(C)(C)C[C@H]2C3=CC[C@@H]4[C@@]5(C)CCC(O[C@@H]6O[C@@H](C(=O)O)[C@@H](O)C(O[C@@H]7OC[C@H](O)[C@@H](O)[C@@H]7O[C@@H]7OC(CO)C(O)[C@@H](O)[C@@H]7O)C6O[C@@H]6OC(CO)C(O)C(O)C6O)[C@@](C)(CO)[C@@H]5CC[C@]4(C)[C@]3(C)CC(O)[C@@]12CO (some centres undefined)	none (no result: CHOP inhibitor)
Cc1ccc(-n2nc(C)c(/C=N/n3c(C)n[nH]c3=S)c2Cl)cc1	none
CC(=O)c1c[nH]c(C(=O)Nc2ccc(N3CCCCCC3)cc2)c1	697 NFkB inh 39.8 (no result: CHOP inhibitor) | 697 NFkB conf inactive
COc1cccc(NC(=O)c2cc3c(=O)n4ccccc4nc3n(CC(C)C)c2=N)c1	none
Cc1cccc(Cn2c(=O)n(Cc3ccco3)c(=O)c3ccccc32)c1	none
O=C(Nc1ccc(F)cc1)C1CCC(CNc2c(N3CCCCC3)c(=O)c2=O)CC1 (centres undefined)	697 NFkB inh 38.3 | 697 NFkB conf inactive
C/C(CC(=O)Nc1cc(C)ccn1)=N\NC(=O)c1cccc(F)c1	none (no result: CHOP inhibitor)
C(=C\c1ccc2ccccc2n1)/c1ccccc1	CHOP inhibitor 71 | 697 NFkB conf inactive
Cc1ccc(NC(=O)C2CCCN2S(=O)(=O)c2ccc3c(c2)n(C)c(=O)c(=O)n3C)c(C)c1 (centres undefined)	none
Cc1cccn2c(=O)c(C=O)c(Nc3ccccc3)nc12	none (no result: CHOP inhibitor)
O=C1N/C(=C\c2ccc(O)cc2)C(O)=C1C=NCc1ccccc1	697 NFkB inh 37 | 697 NFkB conf inactive
CC(=O)c1cc(F)ccc1OCC(=O)N1CCN(c2ccc(F)cc2)CC1	697 NFkB inh 36.1 | 697 NFkB conf inactive
Cc1cc(OC(=O)c2ccccc2Cl)cc(=O)n1C	697 NFkB inh 39 | 697 NFkB conf 47
COC(=O)c1c(-c2ccc(OC)cc2)sc2cc3c(cc12)OCO3	none (no result: CHOP inhibitor)
COc1ccc(C(=O)NC2CC2)cc1OC1CCN(C(C)CSC)CC1 (centres undefined)	none (no result: CHOP inhibitor)
CC(=O)c1c(-c2ccccc2)c2cc(Cl)ccc2[nH]c1=O	697 NFkB inh 36 | 697 NFkB conf inactive
Cc1ccc(CSc2nc3ccccc3cc2C=O)cc1	none
COCCn1c(SC(C)C(=O)Nc2ncc(Cl)cc2Cl)nc2ccccc21 (centres undefined)	none | 697 NFkB conf inactive
COc1ccc(/C=C2\SC(=S)N(CCCC(=O)NNC(=O)c3ccccc3O)C2=O)cc1	697 NFkB inh 74, CHOP inhibitor 106 | 697 NFkB conf 69
Cc1cc(NC(=O)CSc2n[nH]c(-c3ccc(Cl)cc3Cl)n2)no1	none (no result: CHOP inhibitor)
O=C(CCl)Nc1ccccc1Sc1ccccc1	697 NFkB inh 41 | 697 NFkB conf 34
Cc1cccc(C)c1N(CC(=O)NCc1ccco1)C(=O)CNS(=O)(=O)c1ccc(F)cc1	none (no result: CHOP inhibitor)
Cc1c(C(=O)O)sc(S(=O)(=O)N2CCN(C(=O)CCc3ccccc3)CC2)c1C(=O)O	none (no result: CHOP inhibitor)
O=C(NCCCN1CCOCC1)c1cc(-c2ccc(Br)cc2)on1	697 NFkB inh 63 | 697 NFkB conf 38
CC(=O)c1ccc(N(C(=O)CNC(=O)c2ccco2)C(C(=O)NC2CCCC2)c2cccnc2)cc1 (centres undefined)	none (no result: CHOP inhibitor)
Cc1ccc(-c2cn(-c3ccccc3)c3[n+]2CCCS3)cc1	697 NFkB inh 56! | 697 NFkB conf 35
CC(C)(C)c1ccc(C(=O)NCc2nnc(SCC(=O)NCC3CCCO3)o2)cc1 (centres undefined)	none (no result: CHOP inhibitor)
O=C(Nc1nnc(-c2ccc3c(c2)CCCC3)o1)c1c(F)cccc1F	none
CC1(C)CC(=O)C(N=Nc2cccc(S(=O)(=O)N3CCOCC3)c2)=C(O)C1	697 NFkB inh 38.2 | 697 NFkB conf inactive
Cc1ccc(NS(=O)(=O)c2cc(-c3n[nH]c(=O)c4ccccc34)ccc2C)cc1	none
CCCc1nc2oc3c(NCC4CCCO4)ncnc3c2c2c1COC(C)(C)C2 (centres undefined)	none
COc1cc(/C=C2\CC/C(=C\c3cc(OC)c(OC)c(OC)c3)C2=O)cc(OC)c1OC	none
Cc1ccc(C(=O)c2coc3ccc(O)cc23)cc1	none (no result: CHOP inhibitor) | 697 NFkB conf inactive
COc1ccc(/C=C\C(=O)O[C@@H]2C(O)C(O[C@@H]3OC(C)[C@H](O[C@@H]4OCC(O[C@H]5O[C@H](CO)[C@@H](O)C(O)C5O)C(O)C4O)C(O)C3O)[C@H](OC(=O)[C@]34CCC(C)(C)C[C@@H]3C3=CCC5[C@@]6(C)CC(O)C(O[C@@H]7OC(CO)C(O)[C@H](O)[C@H]7O)[C@@](C)(C(=O)O)C6CC[C@@]5(C)[C@]3(CO)CC4)O[C@H]2C)cc1 (some centres undefined)	697 NFkB inh 49.2 (no result: CHOP inhibitor) | 697 NFkB conf 43.7
COc1ccc(NC(=O)c2cc3c(Cl)nc4ccccc4c3s2)cc1OC	697 NFkB inh 44 | 697 NFkB conf 39
CCn1c(=O)cc(SCC(=O)N2CCN(c3ccccc3OC)CC2)c2ccccc21	697 NFkB inh 36 | 697 NFkB conf inactive
COc1ccc(-n2c(-c3ccc(Br)cc3)c[n+]3c2CCc2ccccc2-3)cc1	697 NFkB inh 101.1 | 697 NFkB conf 47.0
CCCC(=O)Nc1ccc(Sc2ccc([N+](=O)[O-])cc2)cc1	697 NFkB inh 41 | 697 NFkB conf 35
COc1ccc(NC(=O)NC2(C(=O)N3CCCC(C)C3)CCCCC2)cc1 (centres undefined)	none (no result: CHOP inhibitor)
CC1CN(c2cc(-c3ccccc3)c3ccccc3n2)CC(C)O1 (centres undefined)	none
C=CCOc1c(Cl)cc(CNc2ccc(N(C)C)cc2)cc1OC	none
CC(C)CN(C(=O)c1cccs1)C1CCS(=O)(=O)C1 (centres undefined)	none (no result: CHOP inhibitor)
Cc1nc(Nc2ccccc2)sc1C(=O)c1ccc(F)cc1	none (no result: CHOP inhibitor)
CC1=C(C#N)C(=O)N(C2CCS(=O)(=O)C2)C(=O)/C1=C\c1ccc(C)o1 (centres undefined)	none
CCOc1ccc(-c2nc(CSCC(=O)NC3CC3)c(C)o2)cc1	697 NFkB inh 98.6 (no result: CHOP inhibitor) | 697 NFkB conf 79.2
CCOc1ccc(/C=C2\SC(=S)N(CCC(=O)Nc3cccc(C(=O)O)c3)C2=O)cc1	697 NFkB inh 68 (no result: CHOP inhibitor) | 697 NFkB conf 68
O=S(=O)(Nc1nc2ccccc2nc1NCC1CCCO1)c1cccc(Cl)c1 (centres undefined)	none
Cc1ccc(S(=O)(=O)CC2CSc3nc4ccccc4n32)cc1 (centres undefined)	697 NFkB inh 61.8 | 697 NFkB conf 75.2
CCOC(=O)N1CCN(c2ncnc3c2[nH]c2ccc(OC)cc23)CC1	697 NFkB inh 36.7 | 697 NFkB conf 37.9
COc1ccc(/C=C/c2ccc3cccc(O)c3n2)cc1Br	none (no result: CHOP inhibitor)
CCn1c(=O)c2cc(C(=O)NC(C)C)sc2c2ccccc21	697 NFkB inh 37 | 697 NFkB conf 28
CCOC(=O)N1CCC(N2CCN(S(=O)(=O)c3ccc([N+](=O)[O-])cc3)CC2)CC1	697 NFkB inh 35 | 697 NFkB conf inactive
C/C(=C/CCC(C)C1CCC2(C)C3CCC4C(C)(C)C(=O)CCC4(C)C3=CCC12C)C(=O)O (centres undefined)	none (no result: CHOP UPR activ, UPR XBP1 act, Jurkat NFkB inh, 697 NFkB inh)
Cc1ccc(S(=O)(=O)N2[C@@H](c3ccccc3F)C(C(=O)O)=CC[C@H]2c2ccc(Cl)c(Cl)c2)cc1	none (no result: CHOP inhibitor)
